Active and inactive are the calls of the source.
Legend:
Mus musculus [1] = assay: Effect on baseline nociceptive threshold in Freund's complete adjuvant-induced mouse at 50 to 100 mg/kg, ip administered 40 mins before CFA challenge measured 2 to 6 hrs; type: functional, organism-based
Mus musculus [2] = assay: Antinociceptive activity against Freund's complete adjuvant-induced paw inflammation in mouse assessed as reduction in mechanical hyperalgesia at 100 mg/kg, ip administered 40 mins before CFA challenge measured after 2 to 6 hrs; type: functional, organism-based; set-up: dose 100 mg/kg
How it was run: (§1)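 Mice, lightly halothane-anesthetized, got 20 μL complete Freund's adjuvant (1 mg/mL heat-killed M. tuberculosis in paraffin oil/mannide monooleate) sc into the right hind plantar surface. Treatment was ip in 2% DMSO/saline 40 min before CFA. Mechanical threshold was read with von Frey filaments by the up-down method at 2, 4 and 6 h. n = 6 mice/group, means ± SEM, two-way ANOVA with Bonferroni.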

Mus musculus [3] = assay: Antinociceptive activity against Freund's complete adjuvant-induced paw inflammation in mouse assessed as reduction in paw edema at 100 mg/kg, ip administered 40 mins before CFA challenge measured after 4 hrs; type: functional, organism-based; set-up: dose 100 mg/kg
How it was run: (§2)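 CFA (20 μL, 1 mg/mL heat-killed M. tuberculosis) was injected sc into the right hind plantar surface. Treatment was ip in 2% DMSO/saline 40 min before. Paw volume was read by plethysmometer before and after CFA, and edema taken as the volume difference (mm3/paw). n = 6 mice/group, means ± SEM, two-way ANOVA with Bonferroni.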

Mus musculus [4] = assay: Toxicity in mouse assessed as leukogram at 50 mg/kg, ip for seven consecutive days relative to control; type: organism-based; set-up: dose 50 mg/kg, route intraperitoneal; settings: in vivo
How it was run: (§3)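 Mice were weighed and dosed ip once daily for 7 consecutive days, vehicle controls alongside, and monitored for toxic signs and general appearance. At the end, retro-orbital blood was taken under light anesthesia for leukocyte counts. Serum, from blood centrifuged at 2500 rpm for 15 min without anticoagulant, was used for ALT and AST.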

Mus musculus [5] = assay: Toxicity in mouse assessed as edema in gastric mucosa at 50 mg/kg, ip for seven consecutive days relative to control; type: organism-based; set-up: dose 50 mg/kg, route intraperitoneal; settings: in vivo
How it was run: (§4)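 After 7 daily ip doses, stomachs were cryosectioned at 3 μm and stained with H&E. Sections were scored blind 0–4 for inflammatory infiltrate, edema, epithelial loss and necrosis. Ten fields (40×) were read per section, means ± SEM.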

Mus musculus [6] = assay: Toxicity in mouse assessed as reduction in corporal mass at 50 mg/kg, ip for seven consecutive days relative to control; type: organism-based; set-up: dose 50 mg/kg, route intraperitoneal; settings: in vivo
How it was run: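 Male mice (22–28 g) weighed and dosed once daily ip for seven consecutive days with test agent or vehicle (2% DMSO in saline). Body mass, general appearance and toxic signs followed and compared with vehicle-treated mice. Data are means ± SEM, 6–9 animals per group.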

Mus musculus [7] = assay: Toxicity in mouse assessed as liver function measuring serum AST level at 50 mg/kg, ip for seven consecutive days relative to control; type: organism-based; set-up: dose 50 mg/kg, route intraperitoneal; settings: in vivo; how it was run: as §3
Mus musculus [8] = assay: Antinociceptive activity against Freund's complete adjuvant-induced paw inflammation in mouse assessed as reduction in paw edema at 50 mg/kg, ip administered 40 mins before CFA challenge measured after 2 hrs; type: functional, organism-based; set-up: dose 50 mg/kg; how it was run: as §2
Mus musculus [9] = assay: Toxicity in mouse assessed as reduction in corporal mass at 100 mg/kg, ip for seven consecutive days relative to control; type: organism-based; set-up: dose 100 mg/kg, route intraperitoneal; settings: in vivo; how it was run: as §3
Mus musculus [10] = assay: Toxicity in mouse assessed as edema in gastric mucosa at 100 mg/kg, ip for seven consecutive days relative to control; type: organism-based; set-up: dose 100 mg/kg, route intraperitoneal; settings: in vivo; how it was run: as §4
Mus musculus [11] = assay: Antinociceptive activity against Freund's complete adjuvant-induced paw inflammation in mouse assessed as reduction in mechanical hyperalgesia at 50 mg/kg, ip administered 40 mins before CFA challenge measured after 2 to 6 hrs; type: functional, organism-based; set-up: dose 50 mg/kg; how it was run: as §1
Mus musculus [12] = assay: Toxicity in mouse assessed as gastric ulcer at 100 mg/kg, ip for seven consecutive days relative to control; type: organism-based, Stomach; set-up: dose 100 mg/kg, route intraperitoneal; settings: in vivo; how it was run: as §4
Mus musculus [13] = assay: Neurotoxicity in mouse assessed as effect on motor coordination by measuring reduced latency at 100 mg/kg, ip after 40 mins by rotarod test; type: toxicity, organism-based; set-up: dose 100 mg/kg, route intraperitoneal; settings: in vivo
How it was run: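 Mice were pre-selected 24 h earlier for staying on the bar for two 120 s periods. Rotarod was a 3 cm bar at 5 rpm. Mice were tested 40 min after ip dosing, with diazepam 10 mg/kg ip as reference. Time on the rod was recorded up to 120 s. n = 6/group.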

Mus musculus [14] = assay: Antinociceptive activity against Freund's complete adjuvant-induced paw inflammation in mouse assessed as reduction in paw edema at 50 mg/kg, ip administered 40 mins before CFA challenge measured after 4 hrs; type: functional, organism-based; set-up: dose 50 mg/kg; how it was run: as §2
Mus musculus [15] = assay: Antinociceptive activity in ip dosed mouse assessed as inhibition of acetic acid-induced abdominal constrictions administered 40 mins before acetic acid challenge measured for 30 mins; type: functional, organism-based; settings: Abdomen
How it was run: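 Dosing was ip in 2% DMSO/saline 40 min before ip acetic acid (0.8% v/v, 10 mL/kg). Writhes (abdominal contraction with hind-limb stretching) were counted over 0–30 min. n = 6 mice/group, means ± SEM, ANOVA with Tukey.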

Mus musculus [16] = assay: Toxicity in mouse assessed as inflammatory cell infiltrate in gastric mucosa at 100 mg/kg, ip for seven consecutive days relative to control; type: organism-based; set-up: dose 100 mg/kg, route intraperitoneal; settings: in vivo; how it was run: as §4
Mus musculus [17] = assay: Inhibition of TNF-alpha production in Freund's complete adjuvant-induced mouse at 100 mg/kg, ip administered 40 mins before CFA challenge measured after 2 hrs by ELISA; type: functional, organism-based; set-up: dose 100 mg/kg
How it was run: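 CFA was given intraplantar, with ip dosing (2% DMSO/saline vehicle) 40 min earlier. At 2 h, paw skin was taken under terminal halothane anesthesia. Tissue was extracted (100 mg/mL PBS with 0.4 M NaCl, 0.05% Tween 20 and protease inhibitors) and centrifuged at 3000g for 10 min. Supernatant was assayed by mouse ELISA, in pg/mL. n = 6/group.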

Mus musculus [18] = assay: Toxicity in mouse assessed as inflammatory cell infiltrate in gastric mucosa at 50 mg/kg, ip for seven consecutive days relative to control; type: organism-based; set-up: dose 50 mg/kg, route intraperitoneal; settings: in vivo; how it was run: as §4
Mus musculus [19] = assay: Antinociceptive activity against Freund's complete adjuvant-induced paw inflammation in mouse assessed as reduction in paw edema at 50 mg/kg, ip administered 40 mins before CFA challenge measured after 6 hrs; type: functional, organism-based; set-up: dose 50 mg/kg; how it was run: as §2
Mus musculus [20] = assay: Neurotoxicity in mouse assessed as effect on motor coordination at 100 mg/kg, ip after 40 mins by Rotarod test; settings: in vivo
Mus musculus [21] = assay: Antinociceptive activity against Freund's complete adjuvant-induced paw inflammation in IL10-deficient C57BL/6 mouse assessed as reduction in mechanical hyperalgesia at 100 mg/kg, ip administered 40 mins before CFA challenge measured 2 to 6 hrs; type: functional, organism-based; set-up: dose 100 mg/kg; how it was run: as §1
Mus musculus [22] = assay: Toxicity in mouse assessed as leukogram at 100 mg/kg, ip for seven consecutive days relative to control; type: organism-based; set-up: dose 100 mg/kg, route intraperitoneal; settings: in vivo; how it was run: as §3
Mus musculus [23] = assay: Antinociceptive activity against formalin-induced pain in mouse assessed as paw licking during late phase (10 to 60 mins) at 100 mg/kg, ip administered 40 mins before formalin challenge; type: functional, organism-based; set-up: dose 100 mg/kg
How it was run: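 Mice were acclimated 30 min in an observation chamber, then given 20 μL of 2.5% formalin sc into the dorsal hind paw. Dosing was ip (2% DMSO/saline vehicle) 40 min beforehand. Time spent licking the injected paw was scored over 0–10 min and 10–60 min. n = 6/group, means ± SEM, ANOVA with Tukey.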

COc1c(O)cc2c(c1O)[C@@H]1O[C@H](CO)[C@@H](O)[C@H](O)[C@H]1OC2=O [BERGENIN]
Activity (Mus musculus [1]): inactive | Activity (Mus musculus [2]): Active | Activity (Mus musculus [3]): Active | Activity (Mus musculus [4]): Non-toxic | Activity (Mus musculus [5]): Non-toxic | Activity (Mus musculus [6]): Non-toxic | Activity (Mus musculus [7]): Non-toxic | Activity (Mus musculus [8]): Active | Activity (Mus musculus [9]): Non-toxic | Activity (Mus musculus [10]): Non-toxic | Activity (Mus musculus [11]): Active | Activity (Mus musculus [12]): Non-toxic | Activity (Mus musculus [13]): Non-toxic | Activity (Mus musculus [14]): Active | Activity (Mus musculus [15]): Dose-dependent effect | Activity (Mus musculus [16]): Non-toxic | inhibition (Mus musculus [17]): Active | Activity (Mus musculus [18]): Non-toxic | Activity (Mus musculus [19]): inactive | Activity (Mus musculus [20]): Non-toxic | Activity (Mus musculus [21]): Active | Activity (Mus musculus [22]): Non-toxic | Activity (Mus musculus [23]): Active

Source: ChEMBL document CHEMBL1833877, “Antinociceptive properties of bergenin” (J Nat Prod, 2011)
